Source: PubChem (several laboratories)
This is a sample that favours compounds with a hit; in the whole collection about 4.7% have one here.
ADAM17 inh: ADAM17 inhibition, QFRET primary screen | P78536 | recombinant ADAM17, EDANS/DABCYL FRET peptide cleavage | inhibition, % at 6.95 µM | actives 0.83% (n = 370,000) | AID 720648;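 active means inhibition above the mean of compounds lying between control limits plus 3 SD, set per campaign, cut at about 8.5% in these data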;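 further: 0% = DMSO-only wells as the low control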
NR3A LBD binder: modulators (binders) of human NR3A ligand-binding domain; NR3A LBD differential scanning fluorimetry, Tm shift; 0% = protein alone, 100% = glycine-bound protein; Tm shift relative to glycine control, % at 25 µM; actives 2.5% (n = 340,000);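 active means melting temperature shift of at least 10% of the positive control shift, at one fixed dose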
SKN-1 inh: blocks SKN-1 activity in C. elegans; actives 0.49% (n = 360,000); inhibition, % at 21.8 µM; C. elegans VP596 Pgst-4::GFP/RFP ratio, acrylamide-induced, 24 h;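 active means interference check ratio from 0.5 to 1.5 plus GFP to RFP signal ratio inhibition reaching or exceeding a fixed threshold, cut at about 30% in these data, passing the limit was not always enough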
MT1-MMP act inh: blocks activation of human MT1-MMP | GFP/RFP ratio change, % at 20 µM | P50281 | AID 651647 | HT1080 RFP-PRO-GFP cells, GFP/RFP ratio fluorescence, overnight; percent of plate control window, DMSO zero | actives 0.061% (n = 360,000);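 active means GFP/RFP ratio change of at least 30% with cell ATP level not reduced by more than half and red fluorescence within 50% of control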
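Material: RFP-PRO-GFP reporter HT1080 cells. Dosing: single-point 20 µM compound, 1% DMSO. Controls: DMSO and RFP-L50D-GFP cell wells. Timing: cells overnight before dosing, compound overnight, 37 °C, 5% CO2. Measure: GFP/RFP fluorescence ratio.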
MPTP inh: permeability transition pore inhibition; inhibition, % at 10 µM; isolated mouse mitochondria, Ca2+ swelling absorbance, 30 min; actives 1.4% (n = 360,000);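 active means inhibition of 50% or more, scaled per plate between neutral and stimulator controls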;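 further: 0% = DMSO wells given calcium and 100% = 1 mM EGTA wells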
ADAM10 inh: inhibitors of human ADAM10 | recombinant ADAM10, EDANS/DABCYL FRET peptide cleavage, 3 h | inhibition, % at 7 µM | actives 0.62% (n = 370,000);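 active means inhibition above a per-campaign cutoff equal to the mean of compounds falling between control-based bounds plus 3 SD, cut at about 20% in these data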;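 further: 0% = DMSO wells while the 100% control is not disclosed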
Target sequence (O14672 214-748 limits assumed): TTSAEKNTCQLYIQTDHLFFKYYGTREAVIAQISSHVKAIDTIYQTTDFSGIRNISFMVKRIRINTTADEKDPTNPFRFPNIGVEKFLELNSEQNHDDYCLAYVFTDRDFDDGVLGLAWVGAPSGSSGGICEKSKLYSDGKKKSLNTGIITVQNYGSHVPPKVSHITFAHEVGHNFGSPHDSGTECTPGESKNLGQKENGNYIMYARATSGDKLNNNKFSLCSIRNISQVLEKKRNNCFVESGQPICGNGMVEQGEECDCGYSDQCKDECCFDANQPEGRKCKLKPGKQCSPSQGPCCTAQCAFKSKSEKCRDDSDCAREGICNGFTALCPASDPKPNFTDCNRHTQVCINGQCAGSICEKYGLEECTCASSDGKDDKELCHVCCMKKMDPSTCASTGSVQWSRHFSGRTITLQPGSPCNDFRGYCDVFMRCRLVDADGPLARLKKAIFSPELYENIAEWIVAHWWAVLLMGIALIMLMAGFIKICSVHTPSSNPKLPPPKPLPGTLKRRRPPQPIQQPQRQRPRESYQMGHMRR
ADAM10 confirm: confirmation of inhibitors of human ADAM10 | shares compounds with ADAM10 inh | ADAM10 QFRET peptide cleavage, EDANS fluorescence | inhibition, % at 6.95 µM | actives 1% (n = 2,100) | AID 743208;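 active means inhibition above about 20% chosen separately for each screening run, limit read from the data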;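 further: 0% = DMSO wells and 100% = marimastat wells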
ADAM17 ctr: ADAM17 inhibition, counter-screen for ADAM10 exosite hits; shares compounds with ADAM10 inh; ADAM17 QFRET peptide cleavage, EDANS fluorescence; actives 0.5% (n = 2,100); AID 743214; inhibition, % at 6.95 µM;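 active means mean triplicate inhibition above the solvent-only control wells' mean plus 3 SD, cut at about 12% in these data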;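 further: 0% = DMSO wells and 100% = marimastat wells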
ADAM10 counter: inhibits human ADAM10 in ADAM17 exosite counter-screen. shares compounds with ADAM17 inh. recombinant ADAM10, EDANS/DABCYL FRET peptide cleavage, 3 h. inhibition, % at 6.95 µM. actives 47% (n = 2,900). AID 743256;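 active means mean inhibition over the triplicate runs exceeds the activity threshold set in the earlier primary screen, cut at about 20% in these data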;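 further: 0% = DMSO wells and 100% = marimastat wells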
ADAM17 confirm: confirmation of inhibitors of human ADAM17; inhibition, % at 6.95 µM; actives 65% (n = 2,900); recombinant ADAM17, EDANS/DABCYL QFRET peptide cleavage; shares compounds with ADAM17 inh; AID 743257;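 active means mean inhibition across replicates above the hit cutoff set in the primary screen, cut at about 8.5% in these data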;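 further: 0% = DMSO wells and 100% = marimastat wells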
* marks the source's active call; other numbers are inactive results; / = no result given; ! = repeats disagree.

SMILES	ADAM17 inh	NR3A LBD binder	SKN-1 inh	MT1-MMP act inh	MPTP inh	ADAM10 inh	ADAM10 confirm	ADAM17 ctr	ADAM10 counter	ADAM17 confirm
CC1=C(C(=O)Nc2ccccc2C(=O)NCCCN2CCN(C)CC2)SCCO1	7	-1	11	-1	-2	-7	/	/	/	/
O=C(CC1C(=O)NCCN1Cc1ccc(Cl)c(F)c1)NC1CCC1 (configuration not stated)	0	-3	1	-2	-2	-24	/	/	/	/
N#CCSc1nnc(COc2cccc3ccccc23)n1-c1ccccc1	-2	-4	6	-8	15	1	/	/	/	/
Cc1noc(C)c1COc1ccccc1C(=O)N(C)CC(=O)Nc1ccc(Cl)c(Cl)c1	9.9*	-2	17	4	-1	23*	3	0	32*	13*
CCCCNC(=O)c1ccccc1NC(=O)CCSc1ccccc1	-3	-4	-15	-1	4	-4	/	/	/	/
COc1cccc(NC(=O)N(C)C[C@@H]2Oc3cc(Br)ccc3S(=O)(=O)N([C@@H](C)CO)C[C@H]2C)c1	-2	/	-3	-3	-2	-1	/	/	/	/
COc1cccc(OC)c1C(=O)OCC(=O)Nc1ccc(OC(F)(F)F)cc1	10*	-5	0	-2	8	27*	2	0	2	6
O=S1(=O)CC(N2CCN(CC3CC3)CC2)CN1Cc1ccccc1 (configuration not stated)	-5	/	-1	5	1	-4	/	/	/	/
COc1ccc2c(c1)c(CC(=O)Nc1ccc(C(C)=O)cc1)c(C)n2C(=O)c1ccc(Cl)cc1	12*	10	9	-6	38	24*	15	5	30*	18*
CCOC(=O)Nc1cccc(OCC(=O)Nc2ccc3c(c2)CCC3)c1	2	1	7	-2	-2	-9	/	/	/	/
COCCN=c1scc(-c2cc(OC)ccc2OC)n1/N=C/c1c[nH]c2ccccc12	11*	7	23	-2	4	20*	17	7	16	12*
Cc1ccccc1-n1c(SCC(=O)N/N=C/C=C/c2ccccc2[N+](=O)[O-])nc2ccccc2c1=O	10.0*	-7	-1	-1	3	23*	5	1	18	12*
COc1ccc(-n2c(SCC(=O)Nc3cc(C)c(NC(=O)c4ccccc4)cc3OC)nnc2-c2ccco2)cc1	12*	/	/	/	/	24*	5	5	19	8.7*
Cc1ccc(NS(=O)(=O)c2ccc(N3CCN(c4ccc(O)cc4)CC3)c([N+](=O)[O-])c2)c(C)c1	10*	17*	-3	-6	4	20*	6	-1	32*	19*
COc1ccccc1NS(=O)(=O)c1cc(N/C(=N/S(=O)(=O)c2ccccc2)c2ccc(F)cc2)ccc1Cl	6	/	23	5	1	-9	/	/	/	/
CCCCOC(=O)Oc1ccc2c(=O)c(Oc3cc(C)cc(C)c3)coc2c1	-63	1	-3	-5	3	-195	/	/	/	/
CCCOc1ccc(NC(=O)CC2C(=O)N(Cc3ccccc3)C(=S)N2Cc2cccs2)cc1 (configuration not stated)	13*	16*	2	-3	5	26*	11	5	30*	16*
Cc1cccc(NC(=O)c2nc[nH]c2C(=O)N(C)Cc2ccccc2)c1	9.4*	-4	1	9	0	21*	2	0	10	7
Cc1nc(C)c(-c2nnc(-c3ccccc3Cl)o2)cc1C(=O)NN	-1	0	-5	-1	1	5	/	/	/	/
COc1cccc(NC(=O)N(Cc2ccco2)C(C)c2cccs2)c1 (configuration not stated)	6	-13	5	0	1	-1	/	/	/	/
COc1ccc(C(=O)Nc2ccc(OCC(F)(F)C(F)F)c(C(F)(F)F)c2)cc1OC	9.0*	18*	4	8	1	26*	3	0	52*	20*
Cc1cccc(NC(=O)c2nc[nH]c2C(=O)N[C@@H](C)c2ccccc2)c1	10.0*	-3	26	3	0	26*	9	3	29*	15*
O=C1C=C(c2cccc(Cl)c2)C[C@@H](c2ccc(Cl)cc2)C1	5	-4	11	4	1	11	/	/	/	/
COc1ccc(OCc2nc(C#N)c(N3CCN(c4ccc(OC)cc4)CC3)o2)cc1	16*	1	-1	-4	-3	29*	5	2	12	4
COc1ccc(NS(=O)(=O)c2cccc(N/C(=N\S(=O)(=O)c3ccccc3)c3ccc(F)cc3)c2)cc1	8.7*	0	6	-7	4	21*	4	1	24*	15*
SMILES	ADAM17 inh	NR3A LBD binder	SKN-1 inh	MT1-MMP act inh	MPTP inh	ADAM10 inh	ADAM10 confirm	ADAM17 ctr	ADAM10 counter	ADAM17 confirm
CCOC(=O)c1ccc(NC(=O)C2COc3ccccc3O2)cc1 (configuration not stated)	0	-1	2	2	-1	5	/	/	/	/
Cc1c(NS(=O)(=O)c2cc(C(=O)O)ccc2Cl)c(=O)n(-c2ccccc2)n1C	5	-5	-5	-2	0	14	/	/	/	/
COc1cc(NC(=O)COC(=O)/C=C/c2c(C)nn(C3CCS(=O)(=O)C3)c2Cl)cc(OC)c1OC (configuration not stated)	-3	3	-11	-1	-1	-3	/	/	/	/
CCOc1ccc(NC(=O)C2CC(=O)N(C)C(=Nc3ccc4c(c3)OCO4)S2)cc1 (configuration not stated)	-2	-22	17	3	1	-7	/	/	/	/
COc1ccc(-n2c(SCC(=O)Nc3cc(C)c(NC(=O)c4ccccc4)cc3OC)nnc2-c2cccnc2)cc1	-1	/	/	/	/	0	/	/	/	/
O=C1C=C(c2cccc(Cl)c2O)C[C@@H](c2ccc(Cl)cc2)C1	14*	0	-3	-4	20	22*	8	2	22*	13*
